SKKanGAS inh: blocks kanamycin growth of S. pyogenes SKKanGAS strain. BacTiter-Glo, 6 h. inhibition, % at 7.5 µM. 1.3% of 300,000 active. AID 1662;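 active = mean replicate score, as percent of positive control median, at least 50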;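 note: strain carries kanamycin resistance gene driven by streptokinase promoter and grows in 40 µg/ml kanamycin; loss of luminescence reflects streptokinase promoter inhibition or plain growth inhibition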
T cruzi repl: blocks replication of Trypanosoma cruzi. T. cruzi beta-gal in NIH3T3, luminescence, 90 h. 1.4% of 300,000 active. inhibition, % (concentration not given with the values);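 active = mean inhibition across valid replicates above about 55%, limit read from the data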;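 note: signal also drops with host cell toxicity which is not excluded here; higher percent means less beta-gal luminescence so fewer parasites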
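System: mouse NIH/3T3 fibroblasts infected with β-gal-expressing T. cruzi Tulahuen C4 / Input: NIH/3T3 cells, 5,000 per well / Buffer or medium: Low-serum DMEM with 2% FBS / Probe or stimulus: 5000 reporter trypomastigotes per well / Schedule: ≥90 h infection period, 3 h prior cell attachment / Measured by: GalScreen luminescence, 60 min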
CSC inhib: cancer stem cell inhibition; cancer stem cell-like cells viability, luminescence; inhibition, % at 7.5 µM; 1.1% of 300,000 active; in the data active = inhibition above about 75%; tested in HMLE shEcad cells
PfHsp90 set2: inhibits growth of yeast expressing Plasmodium falciparum Hsp90 | inhibition, % at 9.4 µM | 0.32% of 310,000 active | AID 504621 | S. cerevisiae expressing PfHsp90, BacTiter-Glo ATP, 48 h; yeast lacking PDR1 and PDR3 efflux regulators;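 active = every replicate shows inhibition above about 80%, whatever the replicate mean, limit read from the data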
Beta apoptosis: blocks beta cell apoptosis. INS-1E cytokine-induced death, ATP luminescence, 48 h; percent of positive-control rescue, neutral wells zero. 0.8% of 300,000 active. protection from apoptosis, % (concentration not given with the values). AID 435005;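 active = Every replicate reaches about 75%, or at least half do and their mean reaches it too, limit read from the data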;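 note: higher means more ATP so stronger rescue from cytokine killing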
HIF act: HIF pathway transcriptional activation; U2OS HRE-luciferase reporter, luminescence; normalized: DMSO 0%, desferrioxamine 100%; activation, % at 7.5 µM (by protocol); 0.32% of 300,000 active;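 active = mean activation of at least 10% of the iron chelator positive control signal, with at least half of replicates also reaching 10%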
Numbers stand for hits; i = inactive; ? = inconclusive; nt = no result given. In the library only some 3.6% were active in any assay of this set; here they are far more common.

SMILES	SKKanGAS inh	T cruzi repl	CSC inhib	PfHsp90 set2	Beta apoptosis	HIF act
CCN(C[C@H]1N[C@@](CC)(C(=O)OC)[C@H]2C(=O)N(Cc3ccccc3)C(=O)[C@@H]12)C(=O)c1ccc(C(C)(C)C)cc1	nt	nt	nt	i	nt	nt
COc1ccc(C(=O)/C=C2\C(=O)Nc3ccc(Br)cc32)cc1	nt	nt	nt	144	nt	nt
CC(C)C(=O)NC(c1ccc(Cl)cc1Cl)c1ccc2cccnc2c1O (stereo not drawn)	81	i	100	113	nt	80
CSc1ccc(S(=O)(=O)Nc2c(C)n(C)n(-c3ccccc3)c2=O)cc1	i	i	i	i	i	i
CN1C=CC(=O)[C@@H](O)[C@H]1c1ccccc1Br	nt	nt	nt	i	nt	nt
CC(=O)c1ccc(N2CCC(c3cc(-c4ccc(Cl)cc4Cl)n[nH]3)CC2)c([N+](=O)[O-])c1	79.6	62.1	118.0	nt	i	i
COc1cccc(NC(=O)CN(C)C(=O)/C=C/c2cn(-c3ccccc3)nc2-c2ccc(C)cc2)c1	i	i	i	nt	nt	i
CN1C(=O)[C@H](Cc2ccc([N+](=O)[O-])cc2)NC1=S	i	i	i	i	i	i
O=C1NC[C@H](Cc2ccccc2)N(CC2CCN(CCc3ccc(-c4ccccc4)cc3)CC2)C1=O	nt	nt	nt	i	nt	nt
Cc1nc(CN(C)C(=O)CC2C(=O)NCCN2Cc2ccc(-c3ccccc3)cc2)cs1 (stereo not drawn)	i	i	i	i	i	i
CCOC(=O)c1c(-c2cccs2)csc1NC(=O)c1ccncc1	i	55	i	nt	i	i
Cc1ccc(C(CNS(=O)(=O)c2ccc([N+](=O)[O-])cc2)N2CCN(C)CC2)cc1 (stereo not drawn)	i	58.4	i	i	i	i
Nc1ccc(C(=O)N/N=C2\CCCc3c2[nH]c2ccccc32)cc1	i	i	i	nt	i	i
Cc1ccc(C(=O)CCC(=O)OC(C)C(=O)NC2CCCCC2C)cc1 (stereo not drawn)	nt	nt	i	i	i	nt
CCN1CCN(Cc2ccc(NC(=O)c3ccc(C)c(NC(=O)c4cc(-c5ccc(Br)cc5)n[nH]4)c3)cc2C(F)(F)F)CC1	i	60	?	i	i	i
O=C1[C@@H]2Cc3c([nH]c4ccccc34)C(c3ccccc3)N2C(=O)CN1C1CCN(Cc2ccccc2)CC1 (stereo partly drawn)	i	?	i	i	i	i
O=C(NC(=S)Nc1ccc(-c2ccc(CO)o2)cc1)c1cccs1	nt	i	i	i	i	i
COc1ccc(CCNC(=O)CC(NC(=O)c2ccccc2Cl)c2ccccc2)cc1 (stereo not drawn)	i	i	i	i	i	46.3
Cc1cccc(C2(c3cccc(C)c3)OC(=O)c3ccccc32)c1	i	i	i	i	124.4	i
CCOc1ccccc1N(C)C(=O)c1sc2ncn(CC(=O)N3CCCCC3C)c(=O)c2c1C (stereo not drawn)	i	i	nt	i	i	i
N#CC(C#N)=NNc1ccc([N+](=O)[O-])cc1	86.5	i	i	i	i	i
CN(C)CCCNc1nc(-c2ccccc2)nc2ccccc12	i	i	i	i	i	i
Cc1cccc(-n2c(N)c(-c3nc4ccccc4n3C)c3nc4ccccc4nc32)c1	77.9	i	i	i	i	i
O=C1C2C(c3ccccc3)=NN(c3ccccc3)C2C(=O)N1c1ccccc1 (stereo not drawn)	107	i	i	i	i	i
CCc1nnc(NC(=O)C2CCCCN2S(=O)(=O)c2ccccc2)s1 (stereo not drawn)	i	i	i	i	i	i
SMILES	SKKanGAS inh	T cruzi repl	CSC inhib	PfHsp90 set2	Beta apoptosis	HIF act
COc1ccc(-c2oc3cccnc3c2C#CC2(O)CCCCC2)cc1	57	i	i	nt	i	i
COc1ccc(C(=O)NC2=Nc3ccccc3N=C(C)C2c2ccccc2)cc1 (stereo not drawn)	i	i	i	i	i	25
CCCCCCCNC(=O)c1cc(-c2ccncc2)nc2ccccc12	i	57	i	i	i	i
CC1=C(C(=O)OCc2ccccc2)C(/C=C/c2ccccc2)NC(=S)N1 (stereo not drawn)	i	i	nt	85	i	i
Cc1ccc(S(=O)(=O)N2CCOC23CCN(C(=O)c2cc(Cl)ccc2Cl)CC3)cc1	i	i	i	i	i	70.1
COc1ccc(NC(=O)c2c(OC)cccc2OC)c(OC)c1	i	59	i	i	i	i
COc1ccc(Cc2[nH]n3c(=O)c(Cl)c(C)nc3c2-c2ccccc2)cc1	122.1	i	i	i	i	i
CC(C)CN=C(NS(=O)(=O)c1ccccc1)C(Cl)(Cl)Cl	i	i	147	i	i	i

Screening results deposited in PubChem by Broad Institute.
